Screening results (PubChem BioAssay)
XBP1 UPR activ: activators of adaptive arm of unfolded protein response (XBP1). CHO-XBP1 luciferase reporter, IRE1-XBP1 UPR activation, luminescence; percent of tunicamycin response, DMSO as zero. activation, % at 20 µM. 330,000 compounds, 0.33% hits;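 active = versus positive control, 20 µM dose yields 30% or more activation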;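 note: 100% = tunicamycin at 10 µg/mL and 0% = DMSO only wells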
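Assay system: CHO-XBP1 luciferase reporter cells; Schedule: 6 h treatment, 37 °C; Detection: glow luminescence from Steady-Glo reagent; Benchmarks: high control tunicamycin 10 µg/mL final, low control DMSO vehicle only.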
CHOP UPR activ: apoptotic UPR (CHOP) activation | CHO-CHOP luciferase reporter, luminescence; percent of tunicamycin response over DMSO baseline | activation, % at 10 µM | 330,000 compounds, 0.34% hits;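 active = at 10 µM dose, activation of 40% or more, normalized to positive control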;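 note: 100% = tunicamycin at 10 µg/mL and 0% = DMSO alone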
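System: CHO CHOP reporter cells. Amount: 500 cells per well. Buffer or medium: F12 medium, 10% FBS. Compound dosing: one dose, 10 µM in 0.5% DMSO. Incubation: 6 h compound exposure at 37 °C after overnight seeding. Technique: Steady-Glo luciferase luminescence. Benchmarks: tunicamycin and DMSO controls.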
CHOP inhibitor: CHOP inhibition in unfolded protein response; CHO-K1 CHOP-promoter luciferase, tunicamycin-induced, 15-18 h; inhibition, % at 10 µM; 220,000 compounds, 3.8% hits;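 active = compounds that reduced the stress-induced luciferase reporter signal by more than about 70% of percent inhibition, limit read from the data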;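 note: 0% = tunicamycin plus vehicle and 100% = wells without tunicamycin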
TLR4 MyD88 comp: TLR4-MyD88 interaction inhibition in cells; HeLa CL3-4 TLR4/MyD88 BLA complementation, FRET ratio; inhibition, % at 8.4 µM; 200,000 compounds, 0.18% hits; AID 861; in the data active = inhibition above about 25%;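 note: 0% = vehicle and 100% = reference inhibitor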
NOD2-RIPK2 inh: blocks binding of human NOD2 to RIPK2; CHO BLA complementation NOD2-RIPK2, CCF4 ratio; inhibition, % at 4.98 µM; 360,000 compounds, 0.38% hits; in the data active = inhibition above about 21%;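 note: 0% = vehicle only and 100% = reference blocker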
Target sequence (O43353 whole entry, looked up): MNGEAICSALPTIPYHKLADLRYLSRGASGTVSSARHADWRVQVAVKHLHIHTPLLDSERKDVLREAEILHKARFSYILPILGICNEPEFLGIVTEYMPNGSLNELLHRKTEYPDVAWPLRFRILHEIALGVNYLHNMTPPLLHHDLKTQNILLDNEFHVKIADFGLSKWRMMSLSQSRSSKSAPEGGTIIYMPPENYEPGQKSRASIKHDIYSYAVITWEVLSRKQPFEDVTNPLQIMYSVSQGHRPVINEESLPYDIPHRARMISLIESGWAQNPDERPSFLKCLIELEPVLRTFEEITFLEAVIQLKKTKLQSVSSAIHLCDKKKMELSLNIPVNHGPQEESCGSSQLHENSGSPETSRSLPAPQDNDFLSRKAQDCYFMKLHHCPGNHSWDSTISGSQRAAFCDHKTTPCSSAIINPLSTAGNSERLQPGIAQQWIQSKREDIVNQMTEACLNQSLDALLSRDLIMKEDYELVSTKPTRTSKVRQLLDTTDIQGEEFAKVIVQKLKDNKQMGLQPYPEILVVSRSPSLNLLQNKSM
TLR9-MyD88 block: inhibitors of human TLR9-MyD88 binding | Q9NR96+Q99836 | 340,000 compounds, 0.21% hits | CHO BLA complementation TLR9-MyD88, CCF4 FRET ratio | inhibition, % at 4.98 µM | AID 504734;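 active = inhibition above the mean over all tested compounds plus 3 SD, cut at about 21% in these data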;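 note: 0% = DMSO only wells and 100% = clavulanate BLA inhibitor control wells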
UPR XBP1 confirm: adaptive UPR (XBP1) activation, confirmed. shares compounds with XBP1 UPR activ. CHO-XBP1 IRE1-XBP1 luciferase reporter, luminescence. activation, % at 20 µM. 1,000 compounds, 63% hits;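 active = reporter signal at least 30% of the positive control's activation in two or more of four replicate wells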;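 note: plate controls were DMSO negative control for no effect and tunicamycin 10 µg/mL positive control for full effect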
An asterisk follows results filed as active. The sample as a whole holds a higher share of hits than the screen did.

What do the screens show for `CCOC(=O)c1cc(CC)sc1NC(=O)CCC(=O)O`?
XBP1 UPR activ: -2; CHOP UPR activ: -1; CHOP inhibitor: -11; TLR4 MyD88 comp: 6; NOD2-RIPK2 inh: 2; TLR9-MyD88 block: 2

Results for COc1ccc(-c2n[nH]c(C)c2-c2cnn(-c3ccccc3)c2)c(O)c1 ?
XBP1 UPR activ: 2; CHOP UPR activ: 0; CHOP inhibitor: -27; TLR4 MyD88 comp: 3; NOD2-RIPK2 inh: -2; TLR9-MyD88 block: 7

What do the screens show for `COc1ccc(/C=C2\SC(=S)N(CCCC(=O)Nc3cc(C)on3)C2=O)cc1OC`?
XBP1 UPR activ: 42*; CHOP UPR activ: 1; NOD2-RIPK2 inh: 1; TLR9-MyD88 block: -12; UPR XBP1 confirm: 2

Results for CCN(CC)c1ccc2c(C)c(Cl)c(=O)oc2c1 ?
XBP1 UPR activ: 1; CHOP UPR activ: 3; CHOP inhibitor: 18; TLR4 MyD88 comp: 16; NOD2-RIPK2 inh: 15; TLR9-MyD88 block: 8

What do the screens show for `CC(C)=CCc1c2c(c3occ(-c4ccc(O)cc4)c(=O)c3c1O)C=CC(C)(C)O2`?
XBP1 UPR activ: 56*; CHOP UPR activ: 5; CHOP inhibitor: 76*; TLR4 MyD88 comp: 7; NOD2-RIPK2 inh: 6; TLR9-MyD88 block: -13; UPR XBP1 confirm: 50*

Results for COc1ccc(CCn2c(=S)[nH]c3cc(C(=O)NCc4ccco4)ccc3c2=O)cc1OC ?
XBP1 UPR activ: 62*; CHOP UPR activ: 5; CHOP inhibitor: 96*; TLR4 MyD88 comp: -3; NOD2-RIPK2 inh: -6; TLR9-MyD88 block: 7; UPR XBP1 confirm: 66*

How did Cc1cccc2c1Sc1ccc(Cl)cc1CC2N1CCNCC1 (centres undefined) do in these assays?
XBP1 UPR activ: 31*; CHOP UPR activ: 8; UPR XBP1 confirm: 37*

Results for Cc1ccccc1OCc1nc(-c2ccc(NC(=O)c3ccc4c(c3)OCO4)cc2)no1 ?
XBP1 UPR activ: 69*; CHOP UPR activ: 35; CHOP inhibitor: 74*; TLR4 MyD88 comp: 6; NOD2-RIPK2 inh: -3; TLR9-MyD88 block: 1; UPR XBP1 confirm: 44*

What do the screens show for `CCc1ccc(OCc2n[nH]c(=S)n2Cc2ccccc2)cc1`?
XBP1 UPR activ: -1; CHOP UPR activ: 0; CHOP inhibitor: 4; TLR4 MyD88 comp: -6; NOD2-RIPK2 inh: -7; TLR9-MyD88 block: -1

How did Cc1ccc([C@H]2C[C@H](n3cc(C4CC4)nn3)[C@@H](O)CN2CC2CCCCC2)cc1 do in these assays?
NOD2-RIPK2 inh: -6; TLR9-MyD88 block: -9

Results for CCOC(=O)c1nnn2c1nc(Nc1cccc(C(F)(F)F)c1)c1ccccc12 ?
XBP1 UPR activ: 70*; CHOP UPR activ: 30; CHOP inhibitor: 13; NOD2-RIPK2 inh: -3; UPR XBP1 confirm: 41*

How did Cc1ccc(Cn2cnc3sc4c(c3c2=O)CCC4)c(C)c1 do in these assays?
XBP1 UPR activ: 31*; CHOP UPR activ: 2; CHOP inhibitor: 77*; TLR4 MyD88 comp: -11; NOD2-RIPK2 inh: 12; TLR9-MyD88 block: 1; UPR XBP1 confirm: 6

Results for Cc1cc(=O)n2nc(N3CCCC(C(=O)Nc4ccc(C)c(C)c4)C3)sc2n1 (centres undefined) ?
XBP1 UPR activ: 0; CHOP UPR activ: 0; NOD2-RIPK2 inh: 6; TLR9-MyD88 block: 6

What do the screens show for `O=C(Nc1ccc(Cl)cc1Cl)c1cc2ccccc2o1`?
XBP1 UPR activ: -1; CHOP UPR activ: 5; NOD2-RIPK2 inh: 5; TLR9-MyD88 block: 8

Results for O=C1NC(=Nc2ccc(O)cc2)S/C1=C\C=C\c1ccco1 ?
XBP1 UPR activ: 31*; CHOP UPR activ: 4; CHOP inhibitor: -9; NOD2-RIPK2 inh: 5; TLR9-MyD88 block: 4; UPR XBP1 confirm: 4
